Results on 18 compounds are retold here after PubChem BioAssay.

Molecules are shown by their SMILES. Values without a mark were called inactive. Inconclusive results are not listed. Active and inactive are the calls of the source.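 Rule for the calls, unless noted: active = inhibition over a set limit, the all-compound mean plus 3 SD, in both replicate runs; inconclusive = over that limit in just one replicate run; inactive = at or under that limit in both runs.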

Assay [1] in a line: S. cerevisiae growth inhibition in permissive medium (OD615), pilot counter-assay for S. cerevisiae lifespan shortening project, permissive growth control (AID 705;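 active = growth inhibition above 25% in both replicates, a cutoff set 3 SD above the mean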). To be noted: OD615, 24 h, at 10 µM, active compounds read high. In outline:
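Test system: Saccharomyces cerevisiae strain carrying genetically modified DeaD replicative-lifespan system; buffer or medium: SC raffinose/galactose permissive medium; dosing: one dose 10 µM, DMSO 0.25% final; times: 24 h exposure, 30 °C; measured by: OD at 615 nm; read-out basis: growth inhibition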

Assay [2] is described as follows: S. cerevisiae growth inhibition in restrictive medium, OD615, pilot screen, restrictive growth control, yeast lifespan reduction project (AID 706;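 active = growth inhibition above a set limit, 3 SD over mean compound inhibition, in both replicates, cut at about 43% in these data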;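 note: modified DeaD lifespan yeast strain shifted to restrictive glucose medium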). As to conditions: OD615, 48 h, at 10 µM, active compounds read high. In outline: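 material = engineered S. cerevisiae DeaD strain | buffer or medium = glucose-based CSMM-D restrictive medium | dosing = one concentration, 10 µM final, 0.25% DMSO | schedule = 4 h pre-growth plus 48 h compound exposure, 30 °C | detection = OD615 absorbance reading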

Assay [3] is described as follows: doxorubicin toxicity protection in MRP-1 cells – H69AR cells, CellTiter-Glo, duplicate, MRP-1 activator project, pilot screen (AID 807;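 active = viability increase at or above a cutoff of the median across tested compounds plus 3 SD, cut at about 8.5% in these data, passing the limit was not always enough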;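 note: compound pretreatment 18-22 h then 72 h combined with doxorubicin; 0% = doxorubicin alone and 100% = vehicle without doxorubicin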). As to conditions: H69AR viability with doxorubicin, CellTiter-Glo luminescence; at 10 µM; active compounds read high.
Assay [4] in a line: viability of HCT116 without oncogenic beta-catenin – human colon tumor cells, pilot screen (AID 823;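 active = cell viability at or below a set limit in both duplicate runs, the limit being the all-compound median minus 4 SD, cut at about 23% in these data, passing the limit was not always enough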;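 note: 0% = wells killed by 20 µM Hyamine and 100% = untreated DMSO cell wells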). As to conditions: HCT116 beta-catenin knockout viability, CellTiter-Glo, 60 h; at 10 µM; active compounds read low.
Assay [5] in a line: viability of PTEN-null HCT116 cells – cell-based, HCT116 clonal line, CellTiter-Glo, pilot screen (AID 824;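 active = viability at or below 27.92% in each of two runs, the all-compound median minus 4 SD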;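 note: 0% = 20 µM Hyamine control and 100% = vehicle cell control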). To be noted: HCT116 PTEN-deleted viability, 60 h, at 10 µM, active compounds read low.
Assay [6] is described as follows: RAM pathway blockade in budding yeast – dse1pr::URA3 reporter, 5-FOA selection, pilot screen (AID 869).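 Note: 0% = DMSO wells with no growth and 100% = 10 µM 1-NA-PP1 with full growth; RAM network block rescues cells from 5-FOA so hits raise OD615 growth.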 As to conditions: S. cerevisiae dse1pr::URA3 5-FOA growth, OD615, 2 d; at 10 µM; active compounds read high; strain carries analog-sensitive mutant Cbk1 kinase.
The nature of assay [7]: RAM signaling pathway blockade in yeast – S. cerevisiae, Pdr1DBD-CYC8 efflux-inhibited sensitized strain, primary screen (AID 1298;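 active = RAM network inhibition above 8.4% in each of two replicates, 3 SD over the compound average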;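 note: 0% = DMSO untreated cells without growth and 100% = 10 µM 1-NA-PP1 full growth; higher means more yeast growth rescued from 5-FOA killing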). As to conditions: S. cerevisiae cbk1-as DSE1-URA3 strain, 5-FOA growth OD615, 2 d; at 50 µM; active compounds read high.

Regarding `COC(=O)C1=COC(C)C2CN3CCc4c([nH]c5ccccc45)C3CC12` (stereo unspecified), the figures for the growth inhibition in assay [1] and in assay [2] were -14.5% and 1.04%, respectively. In assay [3], the viability increase was -4.71%. In addition, the viability was 77.4% in assay [4] and 86% in assay [5]. Further, in assay [6], the inhibition is 1.6%. The RAM network inhibition in assay [7] is 7.8%.

For `CCOCCCNC(=O)CCCn1nc(C)n2c(cc3sccc32)c1=O`, the values for the growth inhibition in assay [1] and in assay [2] were -4.89% and 5.71%, respectively. The viability increase in assay [3] was 0.66%. Moreover, the viability in assay [4] was 108%; in assay [5], 98%. Besides, in assay [6], the inhibition was 0.895%. The RAM network inhibition in assay [7] was 4.4%.

On to `COc1ccc(C)c(S(=O)(=O)Nc2ccc(OCC(=O)O)cc2)c1`, for which the growth inhibition in assay [1] is 2.53%; in assay [2], -4.93%. The viability increase in assay [3] is -1.41%. Besides, the viability in assay [4] was 99%; in assay [5], 102%. Moreover, in assay [6], the inhibition is 0.345%. Moreover, the RAM network inhibition in assay [7] was -1.4%.

Take `CCC(=O)NCCc1cc2ccc(C)cc2[nH]c1=O`: the growth inhibition was -3.85% in assay [1] and -15.4% in assay [2]. In addition, the viability increase in assay [3] was -1.94%. In addition, the viability in assay [4] is 110%; in assay [5], 93.8%. In addition, the inhibition in assay [6] is 2.58%. The RAM network inhibition in assay [7] is 0.78%.

On to `O=C(O)CSCC(=O)c1ccccc1`, for which the growth inhibition was -6.96% in assay [1] and -1.74% in assay [2]. Moreover, in assay [3], the viability increase is 0.58%. The values for the viability in assay [4] and in assay [5] were 107% and 101%, respectively. The inhibition in assay [6] is 1.15%. For the same compound, the RAM network inhibition in assay [7] was -0.89%.

In the case of `Cc1c(C(=O)NCC2CCCO2)sc2nc(-c3ccc(F)cc3)cn12` (stereo unspecified), the figures for the growth inhibition in assay [1] and in assay [2] were 3.06% and 0.065%, respectively. Further, the viability increase in assay [3] was 1.26%. Besides, the viability is 95.2% in assay [4] and 97.3% in assay [5]. In assay [6], the inhibition was 0.68%. The RAM network inhibition in assay [7] is 3.33%.

For `COc1ccc2c(c1)NC1(O)c3ccccc3C(=O)C21O` (stereo unspecified), the growth inhibition in assay [1] is -5.39%; in assay [2] it was 4.5%. For the same compound, the viability increase in assay [3] was -1.41%. For the same compound, the viability was 99.3% in assay [4] and 98.3% in assay [5]. In addition, the inhibition in assay [6] was 1.53%. The RAM network inhibition in assay [7] was 3.44%.

For `CN1C(=O)CC(N2CCN(c3ncccn3)CC2)C1=O` (stereo unspecified), the growth inhibition in assay [1] was 1.35%; in assay [2], -4.12%. Besides, the viability increase in assay [3] is 0.31%. The viability in assay [4] was 103%; in assay [5], 100%. Besides, the inhibition in assay [6] was 0.77%. Further, the RAM network inhibition in assay [7] was 5.07%.

As for `O=C(O)CSCCc1ccccn1`, the values for the growth inhibition in assay [1] and in assay [2] were 4.38% and 11.1%, respectively. In addition, the viability increase in assay [3] was -0.02%. For the same compound, the viability in assay [4] was 98.3%; in assay [5] it was 99.6%. The inhibition in assay [6] is 1.27%. Further, in assay [7], the RAM network inhibition was 4.45%.

For the compound `O=C(Cn1ncc2c(=O)oc3ccccc3c21)N(Cc1ccco1)C1CCCCC1`, the growth inhibition in assay [1] was -4.29%; in assay [2] it was -1.01%. Moreover, in assay [3], the viability increase is -4.59%. The results for the viability in assay [4] and in assay [5] were 92.5% and 94.6%, respectively. Also, the inhibition in assay [6] was 2.71%. In addition, the RAM network inhibition in assay [7] is 5.12%.

Turning to `Cn1c(C(=O)NCCN2CCc3ccccc3C2)cc2c(=O)n(C)c3ccccc3c21`, the growth inhibition in assay [1] is -2.54%; in assay [2], 4.4%. In addition, the viability increase in assay [3] is -4.36%. Also, the viability is 70.4% in assay [4] and 72.5% in assay [5]. Besides, the inhibition in assay [6] was 2.96%. For the same compound, the RAM network inhibition in assay [7] was 1.02%.

Take `COc1ccc(OC)c(N(CC(=O)NCc2ccccn2)S(C)(=O)=O)c1`: the values for the growth inhibition in assay [1] and in assay [2] were -0.79% and -6.94%, respectively. Also, the viability increase in assay [3] is -2.27%. For the same compound, the viability in assay [4] was 98.1%; in assay [5], 96.3%. The inhibition in assay [6] was 1.44%. Also, in assay [7], the RAM network inhibition was 0.46%.

On to `O=C(CCC1CCCC1)N1CCN(C(=O)c2ccco2)CC1`, for which the growth inhibition is -5.94% in assay [1] and -2.57% in assay [2]. Moreover, the viability increase in assay [3] was -3.59%. In addition, the viability in assay [4] was 86.3%; in assay [5], 83.2%. Further, the inhibition in assay [6] is 1.39%. Also, the RAM network inhibition in assay [7] was 0.98%.

For `O=C(c1ccc(CS(=O)(=O)c2ccc(Br)cc2)o1)N1CCCCCC1`, the growth inhibition was -9.29% in assay [1] and -18.8% in assay [2]. Moreover, in assay [3], the viability increase is -2.25%. Besides, the viability in assay [4] was 87.9%; in assay [5], 92.2%. Moreover, the inhibition in assay [6] was 0.185%. Moreover, the RAM network inhibition in assay [7] is 9.94%.

Take `N#Cc1ccc(NC(=O)Nc2ccc(Cl)cc2)cc1`: the growth inhibition in assay [1] was 3.13%; in assay [2], -4.69%. For the same compound, the viability increase in assay [3] is -7.91%. Also, the values for the viability in assay [4] and in assay [5] were 6.71% (active) and 7.35% (active), respectively. Further, the inhibition in assay [6] was 1.34%. Moreover, the RAM network inhibition in assay [7] is 1.44%.

In the case of `CN(C)c1ccc(NC(=O)c2cccc(N3C(=O)CCC3=O)c2)cc1`, the growth inhibition is 5.53% in assay [1] and 4.7% in assay [2]. For the same compound, the viability increase in assay [3] was 1.36%. Further, the viability was 106% in assay [4] and 100% in assay [5]. In addition, the inhibition in assay [6] was -0.005%. The RAM network inhibition in assay [7] is 4.75%.

In the case of `O=C(NC(Nc1ncccn1)C(=O)c1ccccc1)c1ccccc1` (stereo unspecified), the growth inhibition in assay [1] was 5.63%; in assay [2], -0.54%. Further, in assay [3], the viability increase was -0.49%. In addition, the viability in assay [4] was 96.6%; in assay [5], 98.5%. Besides, the inhibition in assay [6] was -0.25%. Besides, the RAM network inhibition in assay [7] is 2.01%.

Take `Cc1ccc(Cn2nnc3c(=O)n(Cc4ccccc4C)cnc32)cc1`: the growth inhibition in assay [1] is 1.6%; in assay [2], -5.54%. The viability increase in assay [3] was -2.98%. The viability in assay [4] is 92.7%; in assay [5], 82.3%. Moreover, the inhibition in assay [6] is 1.68%. In addition, in assay [7], the RAM network inhibition was 8.59%.
